In ChEMBL document CHEMBL1122883, “An interdisciplinary approach to the design of new structures active at the beta-adrenergic receptor. Aliphatic oxime ether derivatives” (J Med Chem, 1985):

What was measured:
[1] = biological target: Beta-1 adrenergic receptor (Cavia porcellus, UniProt B0FL73); assay: (§1) Antagonistic activity against beta-1 adrenergic receptor of isolated guinea pig atria; assay type: functional; conditions: read-out: pA2 (converted)
Summary of the method: (§2)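 Antagonism was assessed from dose–response curves to noradrenaline and isoprenaline obtained before and after a 20 min contact period with the test antagonist. Each agonist was allowed to act until maximal response.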

[2] = biological target: Beta-2 adrenergic receptor (Cavia porcellus, UniProt Q8K4Z4); assay: Antagonistic activity against beta-2 adrenergic receptor on isolated guinea pig tracheal strips; assay type: functional, tissue-based, Trachea; conditions: read-out: pA2 (converted)
Sequence of Beta-2 adrenergic receptor (Q8K4Z4 whole entry): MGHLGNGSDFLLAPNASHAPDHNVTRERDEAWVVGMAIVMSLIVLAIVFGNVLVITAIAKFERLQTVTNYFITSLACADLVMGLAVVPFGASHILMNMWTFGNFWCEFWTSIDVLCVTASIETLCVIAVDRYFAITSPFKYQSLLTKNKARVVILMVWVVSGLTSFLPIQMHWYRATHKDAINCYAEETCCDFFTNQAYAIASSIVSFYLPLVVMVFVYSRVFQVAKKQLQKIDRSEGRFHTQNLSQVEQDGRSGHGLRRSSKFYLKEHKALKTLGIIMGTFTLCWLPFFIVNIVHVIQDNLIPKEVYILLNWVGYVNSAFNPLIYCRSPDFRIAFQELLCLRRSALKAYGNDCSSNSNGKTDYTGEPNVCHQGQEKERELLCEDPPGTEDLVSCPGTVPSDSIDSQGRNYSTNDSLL
Summary of the method: (§3)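 Tracheal strips from male adult guinea pigs (300–350 g) in Krebs–Henseleit with ascorbic acid (0.1 mg/mL) and phentolamine (0.1 μg/mL), 37 °C, 95% O2–5% CO2. Strips were under 0.5 g tension, stabilized 30 min, and given steady tone with carbachol 5 × 10^-7 M. Isotonic recording. Agonist dose–response curves to noradrenaline and isoprenaline were run before and after 20 min antagonist contact.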

[3] = biological target: Beta-1 adrenergic receptor (Cavia porcellus) (UniProt B0FL73); assay: as §1; assay type: functional; summary of the method: as §2
Sequence of Beta-1 adrenergic receptor (Cavia porcellus) (B0FL73 1-467): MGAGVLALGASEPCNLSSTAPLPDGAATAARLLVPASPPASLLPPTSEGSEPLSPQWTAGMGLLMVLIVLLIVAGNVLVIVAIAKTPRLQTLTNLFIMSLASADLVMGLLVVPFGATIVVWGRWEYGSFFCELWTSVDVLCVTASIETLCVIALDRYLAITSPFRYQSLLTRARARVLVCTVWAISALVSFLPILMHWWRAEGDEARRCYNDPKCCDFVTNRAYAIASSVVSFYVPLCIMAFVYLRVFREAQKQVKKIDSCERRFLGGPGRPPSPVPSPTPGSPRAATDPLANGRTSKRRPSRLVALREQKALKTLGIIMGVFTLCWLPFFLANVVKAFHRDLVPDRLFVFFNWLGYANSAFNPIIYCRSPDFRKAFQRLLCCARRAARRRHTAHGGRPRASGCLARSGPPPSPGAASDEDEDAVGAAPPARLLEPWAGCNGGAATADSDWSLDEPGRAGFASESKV

[4] = biological target: Beta-2 adrenergic receptor (Cavia porcellus) (UniProt Q8K4Z4); assay: Specific antagonistic activity difference against beta-2 adrenergic receptor of isolated guinea pig tracheal strips; assay type: functional
Sequence of Beta-2 adrenergic receptor (Cavia porcellus) (Q8K4Z4 whole entry, looked up): as the sequence (Q8K4Z4 whole entry) above

[5] = biological target: Beta-2 adrenergic receptor (Cavia porcellus) (UniProt Q8K4Z4); assay: Antagonistic activity against beta-2 adrenergic receptor of isolated guinea pig tracheal strips; assay type: functional, tissue-based; conditions: Trachea; summary of the method: as §3
[6] = biological target: Beta-1 adrenergic receptor (Cavia porcellus) (UniProt B0FL73); assay: Specific antagonistic activity difference against beta-1 adrenergic receptor of isolated guinea pig atria; assay type: functional
[7] = biological target: Beta-1 adrenergic receptor (Cavia porcellus) (UniProt B0FL73); assay: Stimulating activity against beta-1
Summary of the method: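 Agonist given until maximal response was reached, building dose–response curves. Affinity expressed as pD2, calculated by the Ariëns–Van Rossum method.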

[8] = biological target: Beta-1 adrenergic receptor (Cavia porcellus) (UniProt B0FL73); assay: […] activity against beta-1 adrenergic receptor on isolated guinea pig atria; assay type: functional; summary of the method: as §2
[9] = biological target: Beta-1 adrenergic receptor (Cavia porcellus) (UniProt B0FL73)

Sequence of Beta-1 adrenergic receptor (B0FL73 whole entry): as the sequence (B0FL73 1-467) above

Row | SMILES | Kb [1] | Kb [2] | pA10 [3] | pA2 - pA10 [4] | pA10 [5] | pA2 - pA10 [6] | pD2 [7] | pD2 [8] | pD2 [9]
1 | CCCC(CCC)=NOCC(O)CNC(C)(C)C (centres undefined) | 4680 nM | 2.4 nM | 4.48 | 0.69 | 7.93 | 0.85 |  |  | 
2 | CC(C)C(=NOCC(O)CNC(C)(C)C)C(C)C (centres undefined) | 14500 nM | 22.9 nM | 3.94 | 0.82 | 6.82 | 0.9 | 6.12 |  | 
3 | OCc1ccc(O)c(O)c1 |  |  |  |  |  |  |  | 8.44 | 
4 | CCC(CC)=NOCC(O)CNC(C)(C)C (centres undefined) | 1260 nM | 10.5 nM | 5.19 | 0.84 | 7.14 | 0.71 |  |  | 
5 | CC(C)NCC(O)CON=C1CCCC1 (centres undefined) | 24500 nM | 155 nM | 3.81 | 0.71 | 6.09 | 0.8 |  |  | 
6 | CC(C)(C)NCC(O)CON=C1CCCCC1 (centres undefined) | 8320 nM | 38.9 nM | 4.3 | 0.6 | 6.81 | 0.78 |  |  | 
7 | CC(C)(C)NCC(O)CON=C1CCCC1 (centres undefined) | 53700 nM | 174 nM | 3.58 | 0.88 | 5.88 | 0.69 |  |  | 
8 | CC(C)NCC(O)CON=C(C(C)C)C(C)C (centres undefined) | 17000 nM | 3.02 nM | 3.88 | 0.9 | 7.62 | 0.89 |  |  | 6.08
9 | CC(C)NCC(O)CON=C1CCCCC1 (centres undefined) | 20000 nM | 72.4 nM | 3.88 | 0.5 | 6.64 | 0.82 |  |  | 
10 | CCC(CC)=NOCC(O)CNC(C)C (centres undefined) | 955 nM | 4.17 nM | 5.24 | 0.81 | 7.57 | 0.78 |  |  | 
11 | CCCC(CCC)=NOCC(O)CNC(C)C (centres undefined) | 20900 nM | 6.31 nM | 4.13 | 0.714 | 7.49 | 0.55 |  |  | 
12 | COc1ccc(OC)c(C(O)C(C)NC(C)(C)C)c1 (centres undefined) [BUTOXAMINE] | 44700 nM | 129 nM | 3.98 | 0.93 | 5.96 | 0.37 |  |  | 
